# Measured values: ChEMBL document CHEMBL4330168, “Monomeric and Dimeric Cytotoxic Guaianolide-Type Sesquiterpenoids from the Aerial Parts of Chrysanthemum indicum” (J Nat Prod, 2019)
# What was measured:
# HONE1 cell line [1] = assay: Cytotoxicity against human HONE1 cells after 48 hrs by MTT assay; type: functional, cell-based; conditions: HONE1, 48 h
# In short: (§1)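 Growth inhibition in nasopharyngeal carcinoma lines (CNE1, CNE2, HONE-1, SUNE-1) and HT-29 colon cells. IC50 values are the mean ± SD of three experiments, with cisplatin as positive control.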
# CNE-2 = assay: Cytotoxicity against human CNE2 cells after 48 hrs by MTT assay; type: functional, cell-based; conditions: CNE-2, 48 h; in short: as §1
# CNE = assay: Cytotoxicity against human CNE1 cells after 48 hrs by MTT assay; type: functional, cell-based; in short: as §1
# HT-29 = assay: Cytotoxicity against human HT-29 cells after 48 hrs by MTT assay; type: functional, cell-based; conditions: HT-29, 48 h; in short: as §1
# SUNE1 = assay: Cytotoxicity against human SUNE1 cells after 48 hrs by MTT assay; type: functional, cell-based; conditions: SUNE1, 48 h; in short: as §1
# HONE1 cell line [2] = assay: Cell cycle arrest in human HONE1 cells assessed as accumulation at G2/M phase at 10 uM after 48 hrs by propidium iodide staining based flow cytometry (reference value: 0.3%); type: functional
# HONE1 cell line [3] = assay: Cell cycle arrest in human HONE1 cells assessed as accumulation at S phase at 10 uM after 48 hrs by propidium iodide staining based flow cytometry (reference value: 44.7%); type: functional
# HONE1 cell line [4] = assay: Induction of apoptosis in human HONE1 cells assessed as early apoptotic cells at 10 uM after 48 hrs by Annexin V-FITC/propidium iodide staining based flow cytometry (reference value: 3.24%); type: functional
# HONE1 cell line [5] = assay: Induction of apoptosis in human HONE1 cells assessed as live cells at 20 uM after 48 hrs by Annexin V-FITC/propidium iodide staining based flow cytometry (reference value: 96.16%); type: functional
# HONE1 cell line [6] = assay: Cell cycle arrest in human HONE1 cells assessed as accumulation at S phase at 20 uM after 48 hrs by propidium iodide staining based flow cytometry (reference value: 44.7%); type: functional
# HONE1 cell line [7] = assay: Induction of apoptosis in human HONE1 cells assessed as necrotic cells at 3 uM after 48 hrs by Annexin V-FITC/propidium iodide staining based flow cytometry (reference value: 0.23%); type: functional
# HONE1 cell line [8] = assay: Induction of apoptosis in human HONE1 cells assessed as live cells at 5 uM after 48 hrs by Annexin V-FITC/propidium iodide staining based flow cytometry (reference value: 96.16%); type: functional
# HONE1 cell line [9] = assay: Induction of apoptosis in human HONE1 cells assessed as necrotic cells at 5 uM after 48 hrs by Annexin V-FITC/propidium iodide staining based flow cytometry (reference value: 0.23%); type: functional
# HONE1 cell line [10] = assay: Induction of apoptosis in human HONE1 cells assessed as live cells at 3 uM after 48 hrs by Annexin V-FITC/propidium iodide staining based flow cytometry (reference value: 96.16%); type: functional
# HONE1 cell line [11] = assay: Induction of apoptosis in human HONE1 cells assessed as late apoptotic cells at 10 uM after 48 hrs by Annexin V-FITC/propidium iodide staining based flow cytometry (reference value: 0.37%); type: functional
# HONE1 cell line [12] = assay: Induction of apoptosis in human HONE1 cells assessed as early apoptotic cells at 20 uM after 48 hrs by Annexin V-FITC/propidium iodide staining based flow cytometry (reference value: 3.24%); type: functional
# HONE1 cell line [13] = assay: Cell cycle arrest in human HONE1 cells assessed as accumulation at G0/G1 phase at 5 uM after 48 hrs by propidium iodide staining based flow cytometry (reference value: 55%); type: functional
# HONE1 cell line [14] = assay: Induction of apoptosis in human HONE1 cells assessed as necrotic cells at 10 uM after 48 hrs by Annexin V-FITC/propidium iodide staining based flow cytometry (reference value: 0.23%); type: functional
# HONE1 cell line [15] = assay: Cell cycle arrest in human HONE1 cells assessed as accumulation at G0/G1 phase at 20 uM after 48 hrs by propidium iodide staining based flow cytometry (reference value: 55%); type: functional
# HONE1 cell line [16] = assay: Induction of apoptosis in human HONE1 cells assessed as early apoptotic cells at 5 uM after 48 hrs by Annexin V-FITC/propidium iodide staining based flow cytometry (reference value: 3.24%); type: functional
# HONE1 cell line [17] = assay: Induction of apoptosis in human HONE1 cells assessed as necrotic cells at 20 uM after 48 hrs by Annexin V-FITC/propidium iodide staining based flow cytometry (reference value: 0.23%); type: functional
# HONE1 cell line [18] = assay: Induction of apoptosis in human HONE1 cells assessed as necrotic cells at 1 uM after 48 hrs by Annexin V-FITC/propidium iodide staining based flow cytometry (reference value: 0.23%); type: functional
# HONE1 cell line [19] = assay: Cell cycle arrest in human HONE1 cells assessed as accumulation at G0/G1 phase at 10 uM after 48 hrs by propidium iodide staining based flow cytometry (reference value: 55%); type: functional
# HONE1 cell line [20] = assay: Cell cycle arrest in human HONE1 cells assessed as accumulation at G2/M phase at 20 uM after 48 hrs by propidium iodide staining based flow cytometry (reference value: 0.3%); type: functional
# HONE1 cell line [21] = assay: Induction of apoptosis in human HONE1 cells assessed as live cells at 10 uM after 48 hrs by Annexin V-FITC/propidium iodide staining based flow cytometry (reference value: 96.16%); type: functional
# HONE1 cell line [22] = assay: Induction of apoptosis in human HONE1 cells assessed as late apoptotic cells at 20 uM after 48 hrs by Annexin V-FITC/propidium iodide staining based flow cytometry (reference value: 0.37%); type: functional
# HONE1 cell line [23] = assay: Induction of apoptosis in human HONE1 cells assessed as live cells at 1 uM after 48 hrs by Annexin V-FITC/propidium iodide staining based flow cytometry (reference value: 96.16%); type: functional
# HONE1 cell line [24] = assay: Cell cycle arrest in human HONE1 cells assessed as accumulation at G2/M phase at 5 uM after 48 hrs by propidium iodide staining based flow cytometry (reference value: 0.3%); type: functional
# HONE1 cell line [25] = assay: Cell cycle arrest in human HONE1 cells assessed as accumulation at S phase at 5 uM after 48 hrs by propidium iodide staining based flow cytometry (reference value: 44.7%); type: functional
# HONE1 cell line [26] = assay: Induction of apoptosis in human HONE1 cells assessed as early apoptotic cells at 3 uM after 48 hrs by Annexin V-FITC/propidium iodide staining based flow cytometry (reference value: 3.24%); type: functional
# HONE1 cell line [27] = assay: Induction of apoptosis in human HONE1 cells assessed as late apoptotic cells at 3 uM after 48 hrs by Annexin V-FITC/propidium iodide staining based flow cytometry (reference value: 0.37%); type: functional
# HONE1 cell line [28] = assay: Cell cycle arrest in human HONE1 cells assessed as accumulation at S phase at 3 uM after 48 hrs by propidium iodide staining based flow cytometry (reference value: 44.7%); type: functional
# HONE1 cell line [29] = assay: Cell cycle arrest in human HONE1 cells assessed as accumulation at G0/G1 phase at 3 uM after 48 hrs by propidium iodide staining based flow cytometry (reference value: 55%); type: functional
# HONE1 cell line [30] = assay: Induction of apoptosis in human HONE1 cells assessed as early apoptotic cells at 1 uM after 48 hrs by Annexin V-FITC/propidium iodide staining based flow cytometry (reference value: 3.24%); type: functional
# HONE1 cell line [31] = assay: Induction of apoptosis in human HONE1 cells assessed as late apoptotic cells at 1 uM after 48 hrs by Annexin V-FITC/propidium iodide staining based flow cytometry (reference value: 0.37%); type: functional
# HONE1 cell line [32] = assay: Induction of apoptosis in human HONE1 cells assessed as late apoptotic cells at 5 uM after 48 hrs by Annexin V-FITC/propidium iodide staining based flow cytometry (reference value: 0.37%); type: functional
# HONE1 cell line [33] = assay: Cell cycle arrest in human HONE1 cells assessed as accumulation at G2/M phase at 3 uM after 48 hrs by propidium iodide staining based flow cytometry (reference value: 0.3%); type: functional
smiles,measurement,setting,value
C=C1C(=O)O[C@@H]2[C@@H]3[C@@]4(C=C[C@@]3(C)[C@]3(C4)C(=O)O[C@@H]4[C@H]5C(C)=CC[C@H]5[C@](C)(O)C[C@H](O)[C@H]43)[C@](C)(O)CC[C@@H]12,IC50,HONE1 cell line [1],> 10 µM
same,IC50,CNE-2,> 10 µM
same,IC50,CNE,> 10 µM
same,IC50,HT-29,> 10 µM
same,IC50,SUNE1,> 10 µM
C/C=C(\C)C(=O)O[C@H]1C[C@@](C)(O)[C@]23C=C[C@](C)([C@@H]2[C@H]2OC(=O)[C@@H](C)[C@@H]21)[C@]1(C3)C(=O)O[C@@H]2[C@H]3C(C)=CC[C@H]3[C@](C)(O)C[C@H](O)[C@H]21,IC50,HONE1 cell line [1],9.2 µM
same,IC50,CNE-2,9.9 µM
same,IC50,CNE,> 10 µM
same,IC50,HT-29,> 10 µM
same,IC50,SUNE1,> 10 µM
C=C1C(=O)O[C@@H]2[C@@H]3[C@@]4(C=C[C@@]3(C)[C@]3(C4)C(=O)O[C@@H]4[C@H]5C(C)=CC(=O)C5=C(C)CC[C@H]43)[C@](C)(O)CC[C@@H]12,IC50,HONE1 cell line [1],> 10 µM
same,IC50,CNE-2,> 10 µM
same,IC50,CNE,> 10 µM
same,IC50,HT-29,> 10 µM
same,IC50,SUNE1,> 10 µM
C=C1C(=O)O[C@H]2[C@H]1[C@@H](OC(=O)/C(C)=C/C)C[C@@](C)(O)[C@]13C=C[C@](C)([C@H]21)[C@]1(C3)C(=O)O[C@@H]2[C@H]3C(C)=CC[C@H]3[C@](C)(O)C[C@H](OC(=O)/C(C)=C/C)[C@H]21,Activity,HONE1 cell line [2],16.52%
same,Activity,HONE1 cell line [3],42.59%
same,Activity,HONE1 cell line [4],10.54%
same,Activity,HONE1 cell line [5],56.74%
same,Activity,HONE1 cell line [6],47.77%
same,Activity,HONE1 cell line [7],0.16%
same,IC50,HONE1 cell line [1],3.5 µM
same,IC50,CNE-2,6 µM
same,Activity,HONE1 cell line [8],81.86%
same,Activity,HONE1 cell line [9],0.53%
same,Activity,HONE1 cell line [10],96.38%
same,Activity,HONE1 cell line [11],23.45%
same,Activity,HONE1 cell line [12],9.33%
same,IC50,CNE,4.6 µM
same,Activity,HONE1 cell line [13],50.22%
same,Activity,HONE1 cell line [14],0.79%
same,Activity,HONE1 cell line [15],14.01%
same,Activity,HONE1 cell line [16],15%
same,Activity,HONE1 cell line [17],6.08%
same,Activity,HONE1 cell line [18],0.21%
same,Activity,HONE1 cell line [19],40.89%
same,Activity,HONE1 cell line [20],38.22%
same,IC50,HT-29,9.6 µM
same,Activity,HONE1 cell line [21],65.22%
same,Activity,HONE1 cell line [22],27.85%
same,Activity,HONE1 cell line [23],96.45%
same,Activity,HONE1 cell line [24],7.52%
same,Activity,HONE1 cell line [25],42.25%
same,Activity,HONE1 cell line [26],3.01%
same,Activity,HONE1 cell line [27],0.45%
same,Activity,HONE1 cell line [28],49.32%
same,IC50,SUNE1,4.3 µM
same,Activity,HONE1 cell line [29],44.75%
same,Activity,HONE1 cell line [30],2.2%
same,Activity,HONE1 cell line [31],1.14%
same,Activity,HONE1 cell line [32],2.61%
same,Activity,HONE1 cell line [33],5.93%
C/C=C(/C)C(=O)O[C@H]1C[C@@](C)(O)[C@@H]2CC(=O)C(C)=C2[C@H]2OC(=O)[C@@H](C)[C@H]12,IC50,HONE1 cell line [1],> 10 µM
same,IC50,CNE-2,> 10 µM
same,IC50,CNE,> 10 µM
same,IC50,HT-29,> 10 µM
same,IC50,SUNE1,> 10 µM
C=C1C(=O)O[C@@H]2[C@@H]3[C@@]4(C=C[C@@]3(C)[C@]3(C4)C(=O)O[C@@H]4[C@H]5C(C)=CC[C@H]5[C@](C)(O)C[C@H](OC(=O)/C(C)=C/C)[C@H]43)[C@](C)(O)CC[C@@H]12,IC50,HONE1 cell line [1],> 10 µM
same,IC50,CNE-2,> 10 µM
same,IC50,CNE,> 10 µM
same,IC50,HT-29,> 10 µM
same,IC50,SUNE1,> 10 µM
C=C1C(=O)O[C@@H]2[C@@H]3[C@@]4(C=C[C@@]3(C)[C@]3(C4)C(=O)O[C@@H]4[C@H]5C(C)=CC[C@H]5[C@](C)(O)C[C@H](OC(C)=O)[C@H]43)[C@](C)(O)CC[C@@H]12,IC50,HONE1 cell line [1],> 10 µM
same,IC50,CNE-2,> 10 µM
same,IC50,CNE,> 10 µM
same,IC50,HT-29,> 10 µM
same,IC50,SUNE1,> 10 µM
C/C=C(\C)C(=O)O[C@H]1CC(C)=C2C[C@H](O)[C@](C)(O)[C@@H]2[C@H]2OC(=O)[C@@H](C)[C@@H]21,IC50,HONE1 cell line [1],> 10 µM
same,IC50,CNE-2,> 10 µM
same,IC50,CNE,> 10 µM
same,IC50,HT-29,> 10 µM
same,IC50,SUNE1,> 10 µM
